# Active and inactive are the calls of the source.
# Experiments:
# [1] = target: T1, Delta-type opioid receptor (Rattus norvegicus, UniProt P33533); assay: Displacement of [3H]diprenorphine from rat DOR transfected in rat C6 cell membranes after 1 hr by liquid scintillation counting
# Procedure, shortened: (§1)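 Membranes (20 μg protein/tube) in 50 mM Tris-HCl pH 7.4 with 0.2 nM [3H]diprenorphine and varying peptidomimetic concentrations, 1 h at room temperature to equilibrium. GF/C filtration, five buffer washes, scintillation counting. Nonspecific binding with 10 μM naloxone.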
# [2] = tested on: Mus musculus; assay: Antinociceptive activity in C57BL/6 mouse assessed as latency time to tail flick at 10 mg/kg, ip measured at 30 min interval by warm water tail withdrawal assay; assay type: functional
# Procedure, shortened: (§2)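 Adult male C57BL/6 mice, 20–30 g, 8–16 weeks. Saline ip, baseline read 30 min later. Then three increasing ip doses every 30 min, in water or 1:1:8 ethanol:Alkumuls:water, giving cumulative 1, 3.2 and 10 mg/kg. Tail tip (2–3 cm) put in 50 °C water 30 min after each injection; latency to withdraw or flick read, 20 s cutoff; n = 3.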
# [3] = target: T2, Kappa-type opioid receptor (Homo sapiens, UniProt P41145); assay: Agonist activity at human KOR expressed in CHO cell membranes after 1 hr by [35S]GTPgammaS assay; assay type: functional
# T2 sequence (P41145 whole entry): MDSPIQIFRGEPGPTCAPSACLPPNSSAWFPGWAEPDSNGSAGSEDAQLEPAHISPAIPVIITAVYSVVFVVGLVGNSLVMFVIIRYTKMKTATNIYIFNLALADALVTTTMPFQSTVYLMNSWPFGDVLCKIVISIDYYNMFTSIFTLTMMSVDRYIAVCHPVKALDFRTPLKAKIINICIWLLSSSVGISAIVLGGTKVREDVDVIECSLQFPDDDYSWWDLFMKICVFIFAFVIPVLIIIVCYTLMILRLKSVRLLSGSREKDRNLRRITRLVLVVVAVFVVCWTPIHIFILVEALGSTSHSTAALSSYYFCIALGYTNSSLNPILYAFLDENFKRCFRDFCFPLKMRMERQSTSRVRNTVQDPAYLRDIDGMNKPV
# Procedure, shortened: (§3)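 Membranes (10–20 μg protein) from cells grown to confluence in DMEM/10% FBS, incubated 1 h at 25 °C in 50 mM Tris-HCl, 100 mM NaCl, 5 mM MgCl2, pH 7.4 with 0.1 nM [35S]GTPγS, 30 μM GDP and varying peptidomimetic concentrations. Filtered on GF/C, counted by scintillation. % stimulation relative to 10 μM DAMGO (MOR), DPDPE (DOR) or U69,593 (KOR).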
# [4] = target: T2, Kappa-type opioid receptor; assay: Displacement of [3H]diprenorphine from human KOR expressed in CHO cell membranes after 1 hr by liquid scintillation counting; procedure, shortened: as §1
# [5] = target: T1, Delta-type opioid receptor; assay: Agonist activity at rat DOR transfected in rat C6 cell membranes after 1 hr by [35S]GTPgammaS assay; assay type: functional; procedure, shortened: as §3
# [6] = target: T2, Kappa-type opioid receptor; assay: Agonist activity at human KOR expressed in CHO cell membranes at 10 uM after 1 hr by [35S]GTPgammaS assay relative to U69,593; assay type: functional; procedure, shortened: as §3
# [7] = tested on: Mus musculus; assay: Antinociceptive activity in C57BL/6 mouse assessed as time duration of action at 10 mg/kg, ip by warm water tail withdrawal assay; assay type: functional
# Procedure, shortened: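 Male C57BL/6 mice given a single 10 mg/kg ip dose. Tail-withdrawal latency in 50 °C water (2–3 cm tail tip, 20 s cutoff) read at varying times after dosing to follow duration of antinociception; n = 3.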
# [8] = target: T3, Mu-type opioid receptor (Rattus norvegicus, UniProt P33535); assay: Agonist activity at rat MOR transfected in rat C6 cell membranes after 1 hr by [35S]GTPgammaS assay; assay type: functional; procedure, shortened: as §3
# T3 sequence (P33535 whole entry): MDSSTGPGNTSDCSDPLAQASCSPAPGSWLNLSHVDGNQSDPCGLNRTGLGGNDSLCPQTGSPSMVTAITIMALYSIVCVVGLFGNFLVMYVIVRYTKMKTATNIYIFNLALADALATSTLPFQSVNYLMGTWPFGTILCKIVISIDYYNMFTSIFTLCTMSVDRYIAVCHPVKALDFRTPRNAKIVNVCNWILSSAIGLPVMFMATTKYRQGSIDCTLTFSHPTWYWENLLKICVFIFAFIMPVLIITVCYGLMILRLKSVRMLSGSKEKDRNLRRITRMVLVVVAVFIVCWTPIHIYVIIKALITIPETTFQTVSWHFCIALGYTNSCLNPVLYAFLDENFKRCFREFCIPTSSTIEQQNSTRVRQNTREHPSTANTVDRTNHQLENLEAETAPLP
# [9] = target: T3, Mu-type opioid receptor; assay: Displacement of [3H]diprenorphine from rat MOR transfected in rat C6 cell membranes after 1 hr by liquid scintillation counting; procedure, shortened: as §1
# [10] = target: Delta-type opioid receptor (Rattus norvegicus) (UniProt P33533); assay: Agonist activity at rat DOR transfected in rat C6 cell membranes at 10 uM after 1 hr by [35S]GTPgammaS assay relative to DPDPE; assay type: functional; procedure, shortened: as §3
# Chain of Delta-type opioid receptor (Rattus norvegicus) (P33533 whole entry): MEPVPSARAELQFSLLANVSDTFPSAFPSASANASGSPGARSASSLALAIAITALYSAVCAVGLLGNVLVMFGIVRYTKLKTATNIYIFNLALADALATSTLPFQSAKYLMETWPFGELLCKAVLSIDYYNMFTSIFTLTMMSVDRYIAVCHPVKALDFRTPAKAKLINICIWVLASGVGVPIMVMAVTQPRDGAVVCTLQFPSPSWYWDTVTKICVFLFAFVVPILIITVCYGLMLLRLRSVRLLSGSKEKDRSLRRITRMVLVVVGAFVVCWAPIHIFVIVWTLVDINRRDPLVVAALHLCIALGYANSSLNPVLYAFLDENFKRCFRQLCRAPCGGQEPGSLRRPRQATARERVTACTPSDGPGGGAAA
# [11] = target: Mu-type opioid receptor (Rattus norvegicus) (UniProt P33535); assay: Agonist activity at rat MOR transfected in rat C6 cell membranes at 10 uM after 1 hr by [35S]GTPgammaS assay relative to DAMGO; assay type: functional; procedure, shortened: as §3
# Chain of Mu-type opioid receptor (Rattus norvegicus) (P33535 whole entry): as the sequence (P33535 whole entry) above
# [12] = tested on: Mus musculus; assay: Antinociceptive activity in C57BL/6 mouse assessed as increase in latency time to tail flick at 1 to 3.2 mg/kg, ip measured at 30 min interval by warm water tail withdrawal assay; assay type: functional, organism-based; procedure, shortened: as §2
# [13] = tested on: Mus musculus; assay: Antinociceptive activity in C57BL/6 mouse assessed as increase in latency time to tail flick at 1 to 10 mg/kg, ip measured at 30 min interval by warm water tail withdrawal assay; assay type: functional, organism-based; procedure, shortened: as §2
# T1 sequence (P33533 whole entry): as the sequence (P33533 whole entry) above
Compound,Ki [1],Time [2],EC50 ([3]; read-out: EC50),Ki [4],EC50 ([5]; read-out: EC50),Emax [6],Time [7],EC50 [8],Ki [9],Emax [10],Emax [11],Activity [12],Activity [13],EC50 ([3]; cho),EC50 ([5]; c6)
COC(=O)N1CC[C@@H](NC(=O)[C@@H](N)Cc2c(C)cc(O)cc2C)c2cc(Cc3ccccc3)ccc21,0.51 nM,20 s,250 nM,29 nM,14 nM,28%,1 h,0.78 nM,0.19 nM,40%,95%,–,–,–,–
CCOC(=O)CN1CC[C@@H](NC(=O)[C@@H](N)Cc2c(C)cc(O)cc2C)c2cc(Cc3ccccc3)ccc21,0.58 nM,–,> 1300 nM,15 nM,15 nM,24%,–,5.1 nM,0.37 nM,34%,79%,–,–,–,–
Cc1cc(O)cc(C)c1C[C@H](N)C(=O)N[C@@H]1CCNc2ccc(Cc3ccccc3)cc21,–,–,–,–,–,–,1 h,–,–,–,–,inactive,–,–,–
COCC(=O)N1CC[C@@H](NC(=O)[C@@H](N)Cc2c(C)cc(O)cc2C)c2cc(Cc3ccccc3)ccc21,2.1 nM,–,> 1700 nM,34 nM,67 nM,38%,–,3 nM,0.15 nM,47%,91%,–,inactive,–,–
Cc1cc(O)cc(C)c1C[C@H](N)C(=O)N[C@@H]1CCN(CC(=O)O)c2ccc(Cc3ccccc3)cc21,67 nM,–,–,280 nM,–,inactive,–,78 nM,4.4 nM,inactive,87%,–,–,Not Active,Not Active
CC(=O)N1CC[C@@H](NC(=O)[C@@H](N)Cc2c(C)cc(O)cc2C)c2cc(Cc3ccccc3)ccc21,–,–,–,–,–,–,–,–,–,–,–,–,inactive,–,–
CCC(=O)N1CC[C@@H](NC(=O)[C@@H](N)Cc2c(C)cc(O)cc2C)c2cc(Cc3ccc4ccccc4c3)ccc21,0.21 nM,–,> 1400 nM,58 nM,–,15%,–,13 nM,0.28 nM,–,75%,–,inactive,–,Not Active
COC(=O)N1CC[C@@H](NC(=O)[C@@H](N)Cc2c(C)cc(O)cc2C)c2cc(Cc3ccc4ccccc4c3)ccc21,1 nM,–,–,190 nM,–,–,–,0.39 nM,0.32 nM,–,110%,–,inactive,Not Active,Not Active
CCCC(=O)N1CC[C@@H](NC(=O)[C@@H](N)Cc2c(C)cc(O)cc2C)c2cc(Cc3ccccc3)ccc21,1 nM,–,> 1200 nM,50 nM,8.1 nM,22%,–,3.5 nM,0.1 nM,44%,53%,–,–,–,–
CCC(=O)N1CC[C@@H](NC(=O)[C@@H](N)Cc2c(C)cc(O)cc2C)c2cc(Cc3ccccc3)ccc21,1.1 nM,–,880 nM,40 nM,32 nM,32%,–,3.9 nM,0.12 nM,58%,96%,–,–,–,–
CCCC(=O)N1CC[C@@H](NC(=O)[C@@H](N)Cc2c(C)cc(O)cc2C)c2cc(Cc3ccc4ccccc4c3)ccc21,0.8 nM,–,–,64 nM,–,inactive,–,0.9 nM,0.14 nM,inactive,92%,–,inactive,Not Active,Not Active
Cc1cc(O)cc(C)c1C[C@H](N)C(=O)N[C@@H]1CCN(C(=O)C2CC2)c2ccc(Cc3ccccc3)cc21,0.35 nM,11 s,1000 nM,25 nM,10 nM,32%,–,1.8 nM,0.1 nM,69%,88%,–,–,–,–
Cc1cc(O)cc(C)c1C[C@H](N)C(=O)N[C@@H]1CCN(CC(N)=O)c2ccc(Cc3ccccc3)cc21,2 nM,–,380 nM,4.3 nM,270 nM,49%,–,1.5 nM,0.23 nM,34%,99%,–,inactive,–,–
Cc1cc(O)cc(C)c1C[C@H](N)C(=O)N[C@@H]1CCN(C(=O)C(C)C)c2ccc(Cc3ccccc3)cc21,0.53 nM,–,> 1300 nM,76 nM,25 nM,41%,–,9.6 nM,0.38 nM,52%,95%,–,inactive,–,–
Cc1cc(O)cc(C)c1C[C@H](N)C(=O)N[C@@H]1CCN(C(=O)c2ccccc2)c2ccc(Cc3ccccc3)cc21,0.24 nM,–,430 nM,39 nM,–,16%,–,2.6 nM,0.08 nM,–,74%,–,inactive,–,Not Active
Cc1cc(O)cc(C)c1C[C@H](N)C(=O)N[C@@H]1CCN(C(=O)C2CCC2)c2ccc(Cc3ccccc3)cc21,0.15 nM,–,–,56 nM,5.1 nM,inactive,–,2.1 nM,0.23 nM,58%,94%,–,inactive,Not Active,–
